Paper PMC6543826 (Bioorganic chemistry, 2018)
“And” between values parts separate entries of the source, which are not always exact repeats. Equal entries are not always repeated. Where two headings read alike, the source gives them in different places.

Experiments:
[1] = system: NCI-60 panel of tumor cell lines; conditions: for NCI Cytotoxicity Screening Average G%: Table 4, 10 μM one-dose screen; for Average G%: average over tested NCI-60 cell lines, 10^−5 M (10 μM), 48 h
[2] = system: NCI-H522; test: cells; assay type: cell-based; conditions: NCI-H522, 10^−5 M, 48 h
[3] = system: ERK substrates (p90RSK and ELK) phosphorylation in A375 cells; test: western blotting of MAPK pathway phosphorylation in A375 cells after EGF; assay type: cell-based, human
In short: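 A375 cells (1,000,000 per well) were seeded 24 h, then treated with DMSO or test compound (0.5–25 μM) in serum-free medium for 4 or 12 h. Cells were stimulated with 100 nM EGF for 10–15 min, lysed, and 60 μg lysate was blotted. Probes: phospho-p90RSK (Thr573), RSK, phospho-Elk-1 (Ser383), phospho- and total ERK1/2, phospho-JNK (Thr183/Tyr185). Done twice.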

[4] = system: CCRF-CEM; test: cells; assay type: cell-based; conditions: 10^−5 M, 48 h
[5] = system: SK-MEL-5; test: cells; assay type: cell-based; conditions: SK-MEL-5, 10^−5 M, 48 h
[6] = system: SW-620; test: cells; assay type: cell-based; conditions: SW-620, 10^−5 M, 48 h
[7] = system: A375 cells; test: IncuCyte real time proliferation assay; assay type: cell-based, human; conditions: imaged every 1 h for 90 h
In short: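 Real-time growth: 2000 A375 cells per well adhered for 24 h, then were treated with a range of test compound doses. Phase images were taken on IncuCyte ZOOM (10× objective) every 1 h for 90 h in total. Growth confluence was estimated from the images and plotted.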

[8] = system: caspase 3/7 in A375 cells; test: IncuCyte Caspase 3/7 apoptosis assay; assay type: cell-based, human; conditions: doses of 3.7 and 33.3 μM, after 48 and 72 h
In short: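 2000 A375 cells per well adhered for 24 h, then received test compound doses plus a constant concentration of IncuCyte Caspase-3/7 reagent. Cells were imaged on IncuCyte ZOOM (10× objective) at set time points, and stained cells were counted. Apoptotic cell number was normalized to percentage area confluence at the final time point.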

[9] = system: SF-295; test: cells; assay type: cell-based; conditions: SF-295, 10^−5 M, 48 h
[10] = system: A375 cells; test: anchorage dependent colony formation assay; assay type: cell-based, human; conditions: A375, 10–14 days
In short: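 1000 A375 cells per 60 mm plate adhered for 24 h, then were treated with various test compound doses for 10–14 days. Plates were PBS-washed and fixed in 4% paraformaldehyde (15 min, room temperature). They were stained with 0.2% crystal violet in 20% methanol for 10 min, water-washed and imaged under microscope.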

[11] = system: KM 12; test: cells; assay type: cell-based; conditions: KM 12, 10^−5 M, 48 h
[12] = system: HOP-92; test: cells; assay type: cell-based; conditions: HOP-92, 10^−5 M, 48 h
[13] = system: NCI-H322M; test: cells; assay type: cell-based; conditions: 10^−5 M, 48 h
[14] = system: HCC-2998; test: cells; assay type: cell-based; conditions: HCC-2998, 10^−5 M, 48 h
[15] = system: DU-145; test: cells; assay type: cell-based; conditions: DU-145, 10^−5 M, 48 h
[16] = system: OVCAR-8; test: cells; assay type: cell-based; conditions: OVCAR-8, 10^−5 M, 48 h
[17] = system: SK-MEL-28; test: cells; assay type: cell-based; conditions: SK-MEL-28, 10^−5 M, 48 h
[18] = system: OVCAR-3; test: cells; assay type: cell-based; conditions: OVCAR-3, 10^−5 M, 48 h
[19] = system: M14; test: cells; assay type: cell-based; conditions: M14, 10^−5 M, 48 h
[20] = system: OVCAR-4; test: cells; assay type: cell-based; conditions: OVCAR-4, 10^−5 M, 48 h
[21] = target: p38MAPKα (Homo sapiens, UniProt Q16539); test: in vitro kinase assay, GST-ATF2; assay type: biochemical
Sequence of p38MAPKα (Q16539 whole entry): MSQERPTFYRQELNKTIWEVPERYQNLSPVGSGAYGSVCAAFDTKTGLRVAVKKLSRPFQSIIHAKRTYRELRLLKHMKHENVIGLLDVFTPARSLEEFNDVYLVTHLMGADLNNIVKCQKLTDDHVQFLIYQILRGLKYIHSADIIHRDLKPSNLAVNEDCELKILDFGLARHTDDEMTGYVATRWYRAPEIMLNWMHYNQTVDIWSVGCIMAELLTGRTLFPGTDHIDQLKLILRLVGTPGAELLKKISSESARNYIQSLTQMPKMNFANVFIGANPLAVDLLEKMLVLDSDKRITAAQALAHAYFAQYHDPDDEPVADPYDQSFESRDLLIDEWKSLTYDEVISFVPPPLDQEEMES

[22] = system: HCT-116; test: cells; assay type: cell-based; conditions: HCT-116, 10^−5 M, 48 h
[23] = system: BRAF-mutant A375 melanoma cells; test: A375 cell viability, MTS assay; assay type: cell-based; conditions: Homo sapiens, A-375, 72 h, read-out: A375 Cell Viability IC50
In short: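 A375 cells were kept in RPMI with 10% heat-inactivated FBS, Glutamax and penicillin/streptomycin at 37 °C in 5% CO2. 2000 cells per well were treated with a range of test compound doses for 72 h. Viability was read by MTS assay. Run in triplicate.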

[24] = system: ACHN; test: cells; assay type: cell-based; conditions: 10^−5 M, 48 h
[25] = system: SNB-19; test: cells; assay type: cell-based; conditions: SNB-19, 10^−5 M, 48 h
[26] = system: MCF7; test: cells; assay type: cell-based; conditions: MCF7, 10^−5 M, 48 h
[27] = system: HL-60 (TB); test: cells; assay type: cell-based; conditions: HL-60(TB), 10^−5 M, 48 h
[28] = system: EKVX; test: NCI-60 SRB screen, Non-small cell lung cancer; assay type: cell-based, human; conditions: 10^−5 M, 48 h
[29] = system: A498; test: NCI-60 SRB screen, Renal cancer; assay type: cell-based, human; conditions: A498, 10^−5 M, 48 h

Structure (SMILES): O=C1C(Cl)=C(c2c(O)c3c(=O)n(-c4ccccc4)c4ccccc4c3oc2=O)C(=O)c2ccccc21 [compound 6, 3-(3-Chloro-1,4-dioxo-1,4-dihydronaphthalen-2-yl)-4-hydroxy-6-phenyl-2H-pyrano[3,2-c]quinoline-2,5(6H)-dione]
- NCI Cytotoxicity Screening Average G% [1]: 35%
- Average G% [1]: 35.49%
- Growth percent (G%) [2]: 19.42%
- phosphorylation of ERK substrates (p90RSK and ELK), in words ([3]; A375, 0.5–25 μM, EGF stimulation): dose-dependent inhibition
- concentration enough to inhibit ELK phosphorylation ([3]; A375, 12 h, then EGF 100 nM): 2.5 µM
- concentration enough to inhibit p-90RSK phosphorylation ([3]; A375, 12 h, then EGF 100 nM): 10 µM
- effect on ERK or MKK½ phosphorylation or the JNK pathway ([3]; A375, EGF stimulation): no effect
- Growth percent (G%) [4]: 17.76%
- Growth percent (G%) [5]: 17.66%
- Growth percent (G%) [6]: 18.61%
- A375 real time proliferation (growth confluence), in words [7]: dose-dependent inhibition
- caspase 3/7 activity in A375 [8]: activation of caspase 3/7
- Growth percent (G%) [9]: 18.38%
- concentration at which inhibition of colony forming ability starts [10]: 2.5 µM
- Growth percent (G%) [11]: 18.86%
- Growth percent (G%) [12]: 80.01%
- Growth percent (G%) [13]: 63.53%
- Growth percent (G%) [14]: 42.85%
- Growth percent (G%) [15]: 34.21%
- Growth percent (G%) [16]: 48.24%
- Growth percent (G%) [17]: 39.37%
- Growth percent (G%) [18]: 2.15%
- Growth percent (G%) [19]: 44.74%
- Growth percent (G%) [20]: 18.80%
- ability to inhibit p38MAPKα (in words) [21]: little tendency to inhibit
- IC50 ([21]; p38MAPKα IC50, 10 μM GST-ATF2): 3.1 ± 0.5 µM
- Growth percent (G%) [22]: 41.72%
- IC50 [23]: 0.13 ± 0.03 µM
- Growth percent (G%) [24]: 28.55%
- Growth percent (G%) [25]: 27.87%
- Growth percent (G%) [26]: 51.60%
- Growth percent (G%) [27]: 7.05%

Structure (SMILES): Cn1c(=O)c2c(=O)c3c4c(oc3oc2c2ccccc21)C(=O)c1ccccc1C4=O [5a, 5-Methyl-5H-naphthalen[2″,3″:4′,5′]furo[3′,2′:4′,5,6]pyrano [3,2-c]quinoline-6,7,8,13-tetraone]
- Average G% [1]: 95.45%
- Growth percent (G%) [2]: 78.37%
- Growth percent (G%) [4]: 92.93%
- Growth percent (G%) [5]: 97.56%
- Growth percent (G%) [6]: 103.1%
- Growth percent (G%) [9]: 101.32%
- Growth percent (G%) [11]: 95.63%
- Growth percent (G%) [12]: 99.17%
- Growth percent (G%) [13]: 91.04%
- Growth percent (G%) [14]: 103.64%
- Growth percent (G%) [15]: 81.38%
- Growth percent (G%) [16]: 100.1%
- Growth percent (G%) [17]: 107.21%
- Growth percent (G%) [18]: 98.93%
- Growth percent (G%) [19]: 98.25%
- Growth percent (G%) [20]: 97.38%
- ability to inhibit p38MAPKα (in words) [21]: did not show any ability to inhibit
- IC50 ([21]; read-out: p38MAPKα IC50, 10 μM GST-ATF2): > 200 µM
- Growth percent (G%) [22]: 99.77%
- Growth percent (G%) [24]: 85.7%
- Growth percent (G%) [25]: 110.38%
- Growth percent (G%) [26]: 76.73%
- Growth percent (G%) [27]: 104.29%

Structure (SMILES): O=C1c2ccccc2C(=O)c2c1oc1c2c(=O)[nH]c2ccccc21 [3a, Naphtho[2′,3′:4,5]furo[3,2-c]quinoline-6,7,12(5H)-trione]
- NCI Cytotoxicity Screening Average G% [1]: 68%
- Average G% [1]: 68% and 68.19%
- Growth percent (G%) [2]: 54.81%
- Growth percent (G%) [4]: 20.72%
- Growth percent (G%) [28]: 27.35%
- Growth percent (G%) [5]: 79.73%
- Growth percent (G%) [6]: 89.23%
- Growth percent (G%) [9]: 92.71%
- Growth percent (G%) [11]: 66.22%
- Growth percent (G%) [12]: 71.42%
- Growth percent (G%) [13]: 89.28%
- Growth percent (G%) [14]: 102.57%
- Growth percent (G%) [15]: 82.02%
- Growth percent (G%) [16]: 35.61%
- Growth percent (G%) [17]: 112.03%
- Growth percent (G%) [18]: −14.81%
- Growth percent (G%) [29]: 103.58%
- Growth percent (G%) [19]: 73.38%
- Growth percent (G%) [20]: −5.49%
- ability to inhibit p38MAPKα (in words) [21]: did not show any ability to inhibit
- IC50 ([21]; p38MAPKα IC50, 10 μM GST-ATF2): > 200 µM
- Growth percent (G%) [22]: 55.46%
- Growth percent (G%) [24]: 65.70%
- Growth percent (G%) [25]: 103.72%
- Growth percent (G%) [26]: 48.82%
- Growth percent (G%) [27]: 2.26%
